The source of these data is ChEMBL document CHEMBL1126645, “Nonsymmetrical bipiperidyls as inhibitors of vesicular acetylcholine storage” (J Med Chem, 1993).

In this assay the target is T1, Vesicular acetylcholine transporter (Torpedo californica, UniProt P81721).
T1 sequence (P81721 whole entry): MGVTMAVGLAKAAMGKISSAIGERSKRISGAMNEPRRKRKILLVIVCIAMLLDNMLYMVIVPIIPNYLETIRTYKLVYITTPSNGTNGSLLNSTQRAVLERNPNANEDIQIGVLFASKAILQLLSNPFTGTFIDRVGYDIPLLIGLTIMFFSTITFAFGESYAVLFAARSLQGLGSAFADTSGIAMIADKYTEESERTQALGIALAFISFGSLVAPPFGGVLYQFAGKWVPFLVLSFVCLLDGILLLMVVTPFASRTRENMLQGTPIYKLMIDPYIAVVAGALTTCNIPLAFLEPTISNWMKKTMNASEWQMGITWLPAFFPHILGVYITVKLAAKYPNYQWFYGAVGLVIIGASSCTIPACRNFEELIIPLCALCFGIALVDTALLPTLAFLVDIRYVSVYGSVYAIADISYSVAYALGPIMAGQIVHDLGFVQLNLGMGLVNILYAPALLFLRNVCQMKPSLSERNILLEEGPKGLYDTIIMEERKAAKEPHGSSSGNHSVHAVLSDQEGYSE
The experiment in a line: Inhibition of [3H]- vesamicol binding to synaptic vesicles preparation from the electric organ of Torpedo californica. Details: species or system Tetronarce californica. A digest of the protocol:
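Run without ATP and without acetylcholine. Each drug concentration tested in duplicate, with variation below 5%. Other assay details follow an earlier published protocol.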
Molecule `O=C(c1ccccc1I)N1CC[C@@H](O)[C@H](N2CCC(c3ccccc3)CC2)C1` had an IC50 of 250 nM.

Consider `O[C@@H]1CNCC[C@H]1N1CCC(c2ccccc2)CC1`, for which the 50% inhibitory concentration (IC50) came to 5000 nM.

As to `O=C(c1cccc(I)c1)N1CC[C@@H](O)[C@H](N2CCC(c3ccccc3)CC2)C1`, the half-inhibitory concentration (IC50) worked out at 39 nM.

`Cc1ccc(CN2CC[C@@H](O)[C@H](N3CCC(c4ccccc4)CC3)C2)cc1` displayed an IC50 of 24 nM. Compared with the last molecule, the IC50 is about 1.6-fold lower.

`O[C@@H]1CCN(Cc2cccc(F)c2)C[C@H]1N1CCC(c2ccccc2)CC1` registered a 50% inhibitory concentration (IC50) of 31 nM. This IC50 and that of the molecule before are within 1.5-fold of each other.

In the case of `O[C@@H]1CCN(Cc2cccc(Br)c2)C[C@H]1N1CCC(c2ccccc2)CC1`, the concentration for half-maximal inhibition (IC50) came to 21 nM.

In turn, `O[C@@H]1CCN(Cc2ccc(Br)cc2)C[C@H]1N1CCC(c2ccccc2)CC1` registered an IC50 of 25 nM.

On to `O[C@@H]1CN(Cc2ccc(Br)cc2)CC[C@H]1N1CCC(c2ccccc2)CC1`, for which the half-inhibitory concentration (IC50) was found to be 310 nM.

On to `Cc1ccccc1CN1CC[C@@H](O)[C@H](N2CCC(c3ccccc3)CC2)C1`, for which the half-inhibitory concentration (IC50) came out at 25 nM.

For `O=C(c1ccccc1)N1CC[C@@H](O)[C@H](N2CCC(c3ccccc3)CC2)C1`, the concentration for half-maximal inhibition (IC50) was 34 nM.

The molecule `O[C@@H]1CN(Cc2ccccc2)CC[C@H]1N1CCC(c2ccccc2)CC1` showed a 50% inhibitory concentration (IC50) of 83 nM. This IC50 lies about 2.4-fold higher than the previous one.

`O=[N+]([O-])c1ccc(N2CC[C@@H](O)[C@H](N3CCC(c4ccccc4)CC3)C2)cc1` showed an IC50 of 290 nM.

In turn, `O[C@@H]1CCN(Cc2ccccc2Br)C[C@H]1N1CCC(c2ccccc2)CC1` returned an IC50 of 22 nM.

`O[C@@H]1CCN(Cc2ccccc2)C[C@H]1N1CCC(c2ccccc2)CC1` registered an IC50 of 30 nM.

In turn, `O[C@@H]1CCN(Cc2cccc(I)c2)C[C@H]1N1CCC(c2ccccc2)CC1` gave an IC50 of 26 nM.

`O[C@@H]1CCNC[C@H]1N1CCC(c2ccccc2)CC1` gave a half-maximal inhibitory concentration (IC50) of 2900 nM.

`O=C(c1ccccc1)N1CC[C@@H](N2CCC(c3ccccc3)CC2)[C@H](O)C1`: the half-maximal inhibitory concentration (IC50) worked out at 1900 nM.

Turning to `Cc1cccc(CN2CC[C@@H](O)[C@H](N3CCC(c4ccccc4)CC3)C2)c1`, the IC50 was 22 nM. This IC50 lies about 86-fold lower than the previous one.

In the case of `O=C(c1ccc(I)cc1)N1CC[C@@H](O)[C@H](N2CCC(c3ccccc3)CC2)C1`, the IC50 came to 22 nM. In other words, the double-digit nanomolar range.

With `O[C@@H]1CCN(Cc2ccc(F)cc2)C[C@H]1N1CCC(c2ccccc2)CC1`, the IC50 was determined as 14 nM.

Molecule `O[C@@H]1CCN(Cc2ccccc2F)C[C@H]1N1CCC(c2ccccc2)CC1` returned a 50% inhibitory concentration (IC50) of 42 nM.

Regarding `O[C@@H]1CN(Cc2ccccc2Br)CC[C@H]1N1CCC(c2ccccc2)CC1`, the concentration for half-maximal inhibition (IC50) was 55 nM. The IC50 values of the last two molecules are within 1.5-fold of each other.

What is called IC50 is the midpoint of a concentration-inhibition curve. A lower IC50 goes with inhibition by little substance.
